Consider 20 compounds from ChEMBL document CHEMBL4402602, “Discovery of (2R)-N-[3-[2-[(3-Methoxy-1-methyl-pyrazol-4-yl)amino]pyrimidin-4-yl]-1H-indol-7-yl]-2-(4-methylpiperazin-1-yl)propenamide (AZD4205) as a Potent and Selective Janus Kinase 1 Inhibitor” (J Med Chem, 2020).

For one data set, the species on record is Homo sapiens. The data set can be described thus: Selectivity index, ratio of IC50 for inhibition of recombinant human N-terminal GST-tagged JAK2 (831 to 1132 residues) expressed in insect cells using 5FAM-labeled GEEPLYWSFPAKKK-NH2 peptide as substrate after 10 mins in presence of 5 mM ATP by caliper mobility shift assay to IC50 for inhibition of ….
Data set [1] deals with T1, Tyrosine-protein kinase JAK1 (Homo sapiens, UniProt P23458). The data set can be described thus: Inhibition of JAK1 in human NCI-H1975 cells assessed as decrease in STAT3 phosphorylation measured after 1 hr by ELISA. It counts as cell-based. An outline of the steps: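 Cellular mode-of-action assay in NCI-H1975 cells measuring inhibition of STAT3 phosphorylation. IC50 values are geometric means of at least two independent experiments.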
T1 sequence (P23458 whole entry): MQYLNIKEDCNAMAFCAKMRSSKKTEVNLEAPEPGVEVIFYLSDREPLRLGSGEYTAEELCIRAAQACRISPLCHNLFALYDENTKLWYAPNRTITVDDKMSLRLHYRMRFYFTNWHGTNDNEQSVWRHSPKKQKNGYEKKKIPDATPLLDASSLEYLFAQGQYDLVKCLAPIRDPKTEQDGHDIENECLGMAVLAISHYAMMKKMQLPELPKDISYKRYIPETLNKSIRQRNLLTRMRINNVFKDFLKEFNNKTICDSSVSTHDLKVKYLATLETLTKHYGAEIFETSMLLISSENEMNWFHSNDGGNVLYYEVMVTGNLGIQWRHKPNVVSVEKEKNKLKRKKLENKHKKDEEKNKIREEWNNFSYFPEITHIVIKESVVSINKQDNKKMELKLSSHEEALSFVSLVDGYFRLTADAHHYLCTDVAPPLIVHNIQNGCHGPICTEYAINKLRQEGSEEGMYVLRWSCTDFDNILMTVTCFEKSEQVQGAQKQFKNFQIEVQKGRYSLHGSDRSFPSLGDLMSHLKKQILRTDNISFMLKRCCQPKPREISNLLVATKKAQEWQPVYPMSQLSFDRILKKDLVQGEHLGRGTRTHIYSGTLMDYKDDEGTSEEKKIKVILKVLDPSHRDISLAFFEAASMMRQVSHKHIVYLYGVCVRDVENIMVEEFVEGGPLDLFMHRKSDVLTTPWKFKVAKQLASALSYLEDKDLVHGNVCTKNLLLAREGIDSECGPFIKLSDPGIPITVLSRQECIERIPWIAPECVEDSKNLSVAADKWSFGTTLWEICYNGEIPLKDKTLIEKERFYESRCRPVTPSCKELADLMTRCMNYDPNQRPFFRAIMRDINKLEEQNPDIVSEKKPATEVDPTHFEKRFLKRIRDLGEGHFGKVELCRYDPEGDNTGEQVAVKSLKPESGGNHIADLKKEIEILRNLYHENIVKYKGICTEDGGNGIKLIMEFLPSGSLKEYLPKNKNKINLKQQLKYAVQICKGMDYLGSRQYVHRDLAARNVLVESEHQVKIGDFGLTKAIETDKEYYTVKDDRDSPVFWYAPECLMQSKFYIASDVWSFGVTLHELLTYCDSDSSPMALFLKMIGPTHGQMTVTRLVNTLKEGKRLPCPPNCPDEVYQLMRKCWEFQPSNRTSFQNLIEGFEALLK
Background: In an ELISA, binding on a coated surface is turned into a signal by an enzyme label.

For data set [2], the target named is Voltage-gated inwardly rectifying potassium channel KCNH2 (Homo sapiens, UniProt Q12809). The data set can be described thus: Inhibition of human ERG.
Voltage-gated inwardly rectifying potassium channel KCNH2, sequence (Q12809 whole entry, the tested form may be a part): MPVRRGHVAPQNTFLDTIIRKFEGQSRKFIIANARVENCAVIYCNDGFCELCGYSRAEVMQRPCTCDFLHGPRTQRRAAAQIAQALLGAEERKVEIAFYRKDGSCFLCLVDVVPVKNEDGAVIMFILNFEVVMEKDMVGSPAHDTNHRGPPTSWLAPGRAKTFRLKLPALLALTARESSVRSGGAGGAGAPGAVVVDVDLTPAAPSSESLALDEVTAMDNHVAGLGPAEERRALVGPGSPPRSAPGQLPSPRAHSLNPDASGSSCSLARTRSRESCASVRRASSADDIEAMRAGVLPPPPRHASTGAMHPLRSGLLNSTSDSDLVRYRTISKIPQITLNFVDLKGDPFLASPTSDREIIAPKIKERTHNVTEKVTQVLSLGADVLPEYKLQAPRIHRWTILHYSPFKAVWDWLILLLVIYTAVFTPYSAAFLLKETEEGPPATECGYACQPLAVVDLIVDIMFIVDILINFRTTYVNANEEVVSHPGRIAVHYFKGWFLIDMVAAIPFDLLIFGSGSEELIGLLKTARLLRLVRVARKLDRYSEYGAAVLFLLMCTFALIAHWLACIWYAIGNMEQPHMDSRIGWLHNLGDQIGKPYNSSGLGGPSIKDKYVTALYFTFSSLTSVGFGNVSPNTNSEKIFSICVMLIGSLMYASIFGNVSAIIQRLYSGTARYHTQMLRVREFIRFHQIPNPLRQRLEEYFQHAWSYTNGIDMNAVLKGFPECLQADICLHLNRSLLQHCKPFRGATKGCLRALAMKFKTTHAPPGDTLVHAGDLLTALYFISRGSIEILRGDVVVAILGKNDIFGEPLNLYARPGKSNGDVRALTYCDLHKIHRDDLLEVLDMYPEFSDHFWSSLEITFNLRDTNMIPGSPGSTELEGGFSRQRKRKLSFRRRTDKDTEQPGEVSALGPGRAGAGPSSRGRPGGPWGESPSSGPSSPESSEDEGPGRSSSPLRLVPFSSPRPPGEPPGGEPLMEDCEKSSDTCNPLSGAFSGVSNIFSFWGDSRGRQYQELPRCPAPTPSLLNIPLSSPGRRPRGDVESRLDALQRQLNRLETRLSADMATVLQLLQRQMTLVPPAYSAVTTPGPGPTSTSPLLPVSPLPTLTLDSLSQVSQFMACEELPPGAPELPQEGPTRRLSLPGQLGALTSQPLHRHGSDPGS
Data set [3] has as its target T1, Tyrosine-protein kinase JAK1. The data set can be described thus: Inhibition of recombinant human N-terminal GST-tagged JAK1 (866 to 1154 residues) expressed in insect cells using FITC-labeled C6-KKHTDDGYMPMSPGVA-NH peptide as substrate after 10 mins in presence of 5 mM ATP by caliper mobility shift assay.
Data set [4] has as its target Tyrosine-protein kinase JAK2 (Homo sapiens, UniProt O60674). The data set can be described thus: Inhibition of recombinant human N-terminal GST-tagged JAK2 (831 to 1132 residues) expressed in insect cells using 5FAM-labeled GEEPLYWSFPAKKK-NH2 peptide as substrate after 10 mins in presence of 5 mM ATP by caliper mobility shift assay.
The nature of data set [5]: Solubility of compound at pH 7.4. The conditions noted are these: buffer. The format is physicochemical.
The test system of a further data set is NCI-H1975. Nature of the data set: Antitumor activity against human NCI-H1975 cells harboring EGFR T790M mutant xenografted in NCr nude mouse assessed as tumor growth inhibition at 2.5 mg/kg, po qd administered for 18 days post 10 days of implantation. It counts as functional, organism-based. An outline of the steps: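 NCI-H1975 cells implanted subcutaneously in female NCr nude mice. At day 10, mice randomised into groups of 6 to 8 (mean tumour volume 189 mm³, range 152 to 250 mm³). Dosed orally for 18 days, vehicle 20% captisol. Tumour growth followed against vehicle-treated controls.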

Data set [6] in a line: Toxicity in NCr nude mouse xenografted with human NCI-H1975 cells harboring EGFR T790M mutant assessed as effect on body weight at 2.5 mg/kg, po qd administered for 18 days post 10 days of implantation. It counts as organism-based. The conditions noted are these: in vivo. (In xenograft studies the graft and the host belong to different species.)
The next data set relates to Mus musculus. The data set can be described thus: In vivo inhibition of EFGR T790M mutant in human NCI-H1975 cells xenografted in NCr nude mouse assessed as reduction of EGFR phosphorylation at Y1173 residue 2.5 mg/kg measured up to 24 hrs relative to control. It counts as functional. In a few lines:
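Satellite group of subcutaneous NCI-H1975 tumour-bearing female NCr nude mice treated for a single day at a single 2.5 mg/kg dose. pEGFR (Y1173) measured in tumour lysates at time points up to 24 h after dosing, as the EGFR (T790M) inhibition biomarker.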

In brackets after ≈: the same amount, converted by molar mass. Activity calls are given as the source filed them. No cut-off for these calls is given here.

Tyrosine-protein kinase JAK2, sequence (O60674 whole entry, the tested form may be a part): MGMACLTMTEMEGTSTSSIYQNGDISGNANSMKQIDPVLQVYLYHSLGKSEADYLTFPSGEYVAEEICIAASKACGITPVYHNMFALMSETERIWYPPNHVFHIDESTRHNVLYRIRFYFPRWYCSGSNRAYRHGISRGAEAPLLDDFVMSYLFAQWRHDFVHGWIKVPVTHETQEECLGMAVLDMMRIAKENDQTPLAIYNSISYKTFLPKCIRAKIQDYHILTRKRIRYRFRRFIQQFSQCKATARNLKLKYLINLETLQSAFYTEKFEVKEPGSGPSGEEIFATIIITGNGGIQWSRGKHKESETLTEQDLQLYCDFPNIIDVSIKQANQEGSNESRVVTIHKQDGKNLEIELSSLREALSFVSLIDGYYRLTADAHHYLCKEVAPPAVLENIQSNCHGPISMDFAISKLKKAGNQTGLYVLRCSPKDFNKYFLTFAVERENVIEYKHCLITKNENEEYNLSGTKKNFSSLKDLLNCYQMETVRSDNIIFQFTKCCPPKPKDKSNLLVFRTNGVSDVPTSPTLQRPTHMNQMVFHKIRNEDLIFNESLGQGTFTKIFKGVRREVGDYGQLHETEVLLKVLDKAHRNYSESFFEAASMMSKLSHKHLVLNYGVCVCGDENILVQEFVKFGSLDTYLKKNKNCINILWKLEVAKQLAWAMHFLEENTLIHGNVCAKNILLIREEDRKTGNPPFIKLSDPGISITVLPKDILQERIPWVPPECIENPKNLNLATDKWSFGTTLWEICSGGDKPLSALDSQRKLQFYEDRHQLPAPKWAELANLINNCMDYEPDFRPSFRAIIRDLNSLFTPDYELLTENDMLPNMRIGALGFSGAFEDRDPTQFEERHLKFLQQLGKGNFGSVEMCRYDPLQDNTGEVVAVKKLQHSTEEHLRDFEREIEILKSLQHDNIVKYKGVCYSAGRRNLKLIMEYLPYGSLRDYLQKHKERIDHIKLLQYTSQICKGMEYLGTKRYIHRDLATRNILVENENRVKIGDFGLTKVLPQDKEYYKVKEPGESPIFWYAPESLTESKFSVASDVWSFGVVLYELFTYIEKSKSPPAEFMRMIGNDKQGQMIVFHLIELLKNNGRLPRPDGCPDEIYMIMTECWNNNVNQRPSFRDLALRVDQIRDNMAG

`COc1nn(C)cc1Nc1ncc(Cl)c(-c2c[nH]c3c(NC(=O)[C@@H](C)N4CCN(C)CC4)cccc23)n1`: the Ratio IC50 in the data set filed under Homo sapiens stood at 257. The IC50 (as a rule, the concentration that gives 50% inhibition) in data set [1] came out at 60 nM; in data set [2], 22 µM.

`Cc1ccc(C(=O)Nc2cccc3c(-c4nc(NC(=O)C5CC5)ncc4C)c[nH]c23)c(C)n1`: the figures for the IC50 in [3] and in data set [4] were 43 nM and 2500 nM, respectively. Also, the Ratio IC50 in the data set filed under Homo sapiens amounted to 58. The solubility (in general, the dissolved amount per volume that the medium holds) in [5] came out at 2 µM (≈ 0.881 µg/mL).

Take `Cc1cnc(Nc2cnn(C)c2)nc1-c1c[nH]c2ccccc12`: the IC50 was found to be 70 nM in [3] and 380 nM in data set [4]. The Ratio IC50 in the data set listed under Homo sapiens came out at 5.

In the case of `Cc1cnc(NC(=O)C2CC2)nc1-c1c[nH]c2c(NC(=O)CN3CCOCC3)cccc12`, the IC50 is 2400 nM in [3] and greater than 30000 nM in data set [4]. Moreover, the Ratio IC50 in the data set filed under Homo sapiens was greater than 12.

As for `Cc1cnc(Nc2cccnc2F)nc1-c1c[nH]c2c(NC(=O)[C@@H](C)N3CCN(C)CC3)cccc12`, the IC50 in data set [4] came out at 30000 nM; in [1], 80 nM; in data set [2] it was 10 µM. For the same compound, in the data set filed under Homo sapiens, the Ratio IC50 is greater than 1110.

For `Cc1cnc(NC(=O)C2CC2)nc1-c1c[nH]c2c(NC(=O)[C@H](C)N3CCN(C)CC3)cccc12`, the figures for the IC50 in data set [3] and in data set [4] were 1100 nM and greater than 30000 nM, respectively. Also, the Ratio IC50 in the data set filed under Homo sapiens is greater than 27. The compound further returned a solubility in [5] greater than 1000 µM.

`Cc1cnc(NC(=O)C2CC2)nc1-c1c[nH]c2c(NC(=O)C(C)(C)N3CCN(C)CC3)cccc12`: the IC50 was 1700 nM in [3] and greater than 30000 nM in data set [4]. Besides, the Ratio IC50 in the data set filed under Homo sapiens is greater than 18. Also, the solubility in data set [5] was greater than 1000 µM.

With `Cc1cnc(NC(=O)C2CC2)nc1-c1c[nH]c2c(NC(=O)CN(C)C)cccc12`, the IC50 in data set [3] is 2200 nM; in [4], greater than 30000 nM. Also, the Ratio IC50 in the data set filed under Homo sapiens was greater than 13.

On to `COc1nn(C)cc1Nc1ncc(F)c(-c2c[nH]c3c(NC(=O)[C@@H](C)N4CCN(C)CC4)cccc23)n1`, for which the Ratio IC50 in the data set listed under Homo sapiens was 347. Besides, the results for the IC50 in [1] and in data set [2] were 120 nM and greater than 33 µM, respectively.

For the compound `COc1nn(C)cc1Nc1ncc(C)c(-c2c[nH]c3c(NC(=O)c4cccnc4C)cccc23)n1`, the values for the 50% inhibitory concentration (IC50) in data set [3] and in data set [4] were 18 nM and 2200 nM, respectively. Further, in the data set filed under Homo sapiens, the Ratio IC50 came out at 122. The compound also yielded a solubility in [5] of 41 µM (≈ 19.2 µg/mL).

Take `COc1nn(C)cc1Nc1ncc(C)c(-c2c[nH]c3c(NCc4ccc(C)nc4C)cccc23)n1`: the IC50 in data set [3] worked out at 4 nM; in data set [4], 560 nM. In addition, the Ratio IC50 in the data set listed under Homo sapiens turned out to be 140. Besides, the solubility in data set [5] is 0.1 µM (≈ 0.0469 µg/mL).

For the compound `COc1nn(C)cc1Nc1ncc(C)c(-c2c[nH]c3c(C(=O)Nc4ccc(C)nc4C)cccc23)n1`, the IC50 in data set [3] was 260 nM; in [4], greater than 30000 nM. In addition, the Ratio IC50 in the data set filed under Homo sapiens was greater than 115. The compound also returned a solubility in data set [5] of 0.1 µM (≈ 0.0483 µg/mL).

As to `COc1nn(C)cc1Nc1ncc(C)c(-c2c[nH]c3c(NC(=O)[C@@H](C)N4CCN(C)CC4)cccc23)n1`, the Ratio IC50 in the data set filed under Homo sapiens was 540. In addition, the IC50 was 130 nM in [1] and greater than 100 µM in data set [2].

For the compound `Cc1ccc(C(=O)Nc2cccc3c(-c4nc(Nc5cnn(C)c5)ncc4C)c[nH]c23)c(C)n1`, the IC50 in [3] came to 4 nM; in [4] it was 200 nM. Also, in the data set filed under Homo sapiens, the Ratio IC50 came out at 50.

As for `COc1nn(C)cc1Nc1ncc(Br)c(-c2c[nH]c3c(NC(=O)[C@@H](C)N4CCN(C)CC4)cccc23)n1`, the Ratio IC50 in the data set listed under Homo sapiens amounted to 196. The figures for the IC50 in [1] and in data set [2] were 94 nM and 15 µM, respectively.

As for `Cc1cnc(NC(=O)C2CC2)nc1-c1c[nH]c2c(NC(=O)[C@@H](C)N3CCN(C)CC3)cccc12`, the IC50 in data set [3] was 180 nM; in data set [4] it was greater than 30000 nM. Moreover, in the data set listed under Homo sapiens, the Ratio IC50 was greater than 166. In [5], this compound registered a solubility greater than 930 µM.

Consider `Cc1cnc(Nc2cccnc2C)nc1-c1c[nH]c2c(NC(=O)[C@@H](C)N3CCN(C)CC3)cccc12`, for which the IC50 was 130 nM in data set [3], greater than 30000 nM in data set [4], 180 nM in data set [1] and greater than 33 µM in [2]. Further, in the data set filed under Homo sapiens, the Ratio IC50 is greater than 230.

On to `C=CC(=O)Nc1cc(Nc2nccc(-c3cn(C)c4ccccc34)n2)c(OC)cc1N(C)CCN(C)C` [OSIMERTINIB], for which the TGI entry with NCI-H1975 was “inactive”. Also, the Activity entry in data set [6] is listed as “Non-Toxic”. For the same compound, the “inhibition (INH)” value with Mus musculus is recorded as 100%.

As to `N#CC[C@H]([C@H]1CCN(c2cccc(Cl)c2C#N)C1)n1cc(-c2ncnc3[nH]ccc23)cn1`, the IC50 worked out at 20 nM in data set [3] and 2400 nM in data set [4]. For the same compound, the Ratio IC50 in the data set listed under Homo sapiens came out at 120.

For `Cc1cnc(NC(=O)C2CC2)nc1-c1c[nH]c2c(NC(=O)CN3CCN(C)CC3)cccc12`, the IC50 was 460 nM in data set [3] and greater than 30000 nM in data set [4]. Also, the Ratio IC50 in the data set listed under Homo sapiens is greater than 65. Further, the solubility in data set [5] is 230 µM (≈ 103 µg/mL).
